Results on 35 molecules are retold here after ChEMBL document CHEMBL4038278, “Structural modifications of diarylpyrimidines (DAPYs) as HIV-1 NNRTIs: Synthesis, anti-HIV activities and SAR” (Bioorg Med Chem, 2017).

By pEC50 is commonly meant −log10 of the EC50, conventionally taken in molar units. For orientation: CC50 means the concentration giving 50% cytotoxicity.

pEC50: −log10 of the molar value. Bounds are passed on as bounds.

For series [1], the system named is Human immunodeficiency virus 2. In words: Antiviral activity against HIV-2 ROD infected in human MT4 cells assessed as protection against virus induced cytopathic effect measured at 5 days post infection by MTT assay. The class given is functional, cell-based. The following applies: Human immunodeficiency virus 2, ISOLATE ROD, MT4, 120 h. In outline: (§1)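 MT-4 cells spun down (5 min, 220 g), resuspended at 6 x 10^5 cells/mL and infected with 100-300 CCID50 virus. Serial 5-fold compound dilutions added at infection, triplicate wells. After 5 days, viability read by MTT reduction at 540 and 690 nm using the median of three wells. […] Mean of at least three independent experiments.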
For orientation: Cytopathic effects are the visible damage that an infection or toxin causes in cultured cells.

A short description of series [2]: Cytotoxicity against human MT4 cells assessed as reduction in cell viability after 5 days by MTT assay. The class given is cell-based. In outline: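 Mock-infected exponentially growing MT-4 cells (6 x 10^5 cells/mL) given serial 5-fold compound dilutions in triplicate wells in parallel with the infected series. Viability measured by MTT after 5 days, absorbance at 540/690 nm, median of three wells. […] Mean of at least three independent experiments.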
(In general: Formazan colour is commonly taken as a measure of viable cells.)

Series [3] is described as follows: Inhibition of HIV-1 3B wild type reverse transcriptase infected in human MT4 cells assessed as protection against virus-induced cytopathic effect measured at 5 days post infection by MTT assay. Format: cell-based. The following applies: Human immunodeficiency virus 1, 3B, MT4, 120 h. In outline:
as §1

A short description of series [4]: Selectivity index, ratio of CC50 for human MT4 cells to EC50 for HIV-1 3B wild type reverse transcriptase infected in human MT4 cells. The class given is toxicity, cell-based. The following applies: read-out: Ratio CC50/EC50. In outline:
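SI calculated as CC50 in mock-infected MT-4 cells divided by EC50 against HIV-1 IIIB. Both values come from the same 5-day MTT run, with infected and mock-infected triplicate series tested in parallel.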

For `N#Cc1ccc(Nc2nccc(OCc3ccccc3)n2)cc1`, the results for the pEC50 in series [1] and in series [3] were below 4.89 and 7.66, respectively. Also, the half-maximal cytotoxic concentration (CC50) at 120 h in series [2] was 13 µM. Further, the selectivity ratio in series [4] amounted to 591.

For the molecule `N#Cc1ccc(Nc2nccc(OCc3ccc4ccccc4c3)n2)cc1`, the values for the negative-log EC50 (pEC50) in series [1] and in series [3] were below 3.67 and 6.77, respectively. The half-maximal cytotoxic concentration (CC50) at 120 h in series [2] came to 212 µM. For the same molecule, the selectivity ratio in series [4] was 1250.

As to `CN(C)c1ccnc(Nc2ccc(C#N)cc2)n1`, the pEC50 in series [1] and in series [3] was below 4.47 in each case. Also, the CC50 at 120 h in series [2] stood at 34 µM. Moreover, the selectivity ratio in series [4] was below 1.

As for `N#Cc1ccc(Nc2nccc(OCc3cccc(Br)c3)n2)cc1`, the pEC50 in series [1] was below 3.66; in series [3], 7.32. Besides, in series [2], the 50% cytotoxic concentration (CC50) at 120 h was 221 µM. Moreover, the selectivity ratio in series [4] came out at 4600.

As for `N#Cc1ccc(Nc2nccc(OCc3cccc(F)c3)n2)cc1`, the results for the pEC50 in series [1] and in series [3] were below 3.98 and 7.85, respectively. Besides, the 50% cytotoxic concentration (CC50) at 120 h in series [2] came to 105 µM. In series [4], the selectivity ratio stood at 7500.

For `COc1ccccc1COc1ccnc(Nc2ccc(C#N)cc2)n1`, the pEC50 in series [1] is below 5.05; in series [3], 7.57. For the same molecule, the CC50 at 120 h in series [2] worked out at 8.9 µM. Also, the selectivity ratio in series [4] amounted to 356.

Turning to `N#Cc1ccc(Nc2nccc(OCc3cccc(C#N)c3)n2)cc1`, the figures for the negative-log EC50 (pEC50) in series [1] and in series [3] were below 5.39 and 6.74, respectively. Besides, the cytotoxic concentration (CC50) at 120 h in series [2] turned out to be 4.1 µM. The selectivity ratio in series [4] is 23.

In the case of `N#Cc1ccc(Nc2nccc(OCc3ccccc3C#N)n2)cc1`, the pEC50 in series [1] was below 3.95; in series [3], 7.85. For the same molecule, the 50% cytotoxic concentration (CC50) at 120 h in series [2] worked out at 113 µM. Further, the selectivity ratio in series [4] was found to be 8070.

As to `N#Cc1ccc(Nc2nccc(OCc3ccccc3C(F)(F)F)n2)cc1`, the pEC50 in series [1] is below 3.76; in series [3] it was 5.77. Besides, the CC50 at 120 h in series [2] was determined as 173 µM. In addition, in series [4], the selectivity ratio amounted to 102.

As to `N#Cc1ccc(Nc2nccc(OCc3ccccc3F)n2)cc1`, the pEC50 is below 3.82 in series [1] and 8.24 in series [3]. In addition, in series [2], the CC50 at 120 h was 151 µM. The selectivity ratio in series [4] came to 26000.

With `Cc1cc(C)nc(Sc2ccnc(Nc3ccc(C#N)cc3)n2)n1`, the pEC50 was below 3.65 in series [1] and 4.57 in series [3]. In addition, in series [2], the CC50 at 120 h was found to be 224 µM. Besides, the selectivity ratio in series [4] came out at 8.

For `N#Cc1ccc(Nc2nccc(OCc3cccc(C(F)(F)F)c3)n2)cc1`, the pEC50 in series [1] is below 3.93; in series [3] it was 6.21. Also, the CC50 at 120 h in series [2] was determined as 118 µM. For the same molecule, in series [4], the selectivity ratio was found to be 193.

As for `N#Cc1ccc(Nc2nccc(OCc3cccc(Cl)c3)n2)cc1`, the pEC50 in series [1] is below 3.82; in series [3], 7.31. Also, in series [2], the 50% cytotoxic concentration (CC50) at 120 h came out at 153 µM. Also, the selectivity ratio in series [4] worked out at 3120.

With `Cc1cccc(COc2ccnc(Nc3ccc(C#N)cc3)n2)c1`, the negative logarithm of the EC50 (pEC50) in series [1] is below 4.52; in series [3], 8.06. Besides, in series [2], the CC50 at 120 h was 30 µM. Besides, in series [4], the selectivity ratio came to 3410.

On to `N#Cc1ccc(Nc2nccc(OCc3cc(F)ccc3Br)n2)cc1`, for which the pEC50 was below 3.72 in series [1] and 7.41 in series [3]. Besides, the CC50 at 120 h in series [2] was determined as 190 µM. Moreover, the selectivity ratio in series [4] turned out to be 4870.

For `N#Cc1ccc(Nc2nccc(OCc3ccccc3Br)n2)cc1`, the pEC50 in series [1] is below 3.89; in series [3] it was 7.44. The CC50 at 120 h in series [2] came to 130 µM. The selectivity ratio in series [4] was found to be 3610.

For `N#Cc1ccc(Nc2nccc(OCc3ccc(F)cc3)n2)cc1`, the negative-log EC50 (pEC50) in series [1] was below 4.09; in series [3], 6.04. Besides, the half-maximal cytotoxic concentration (CC50) at 120 h in series [2] was found to be 81 µM. In addition, the selectivity ratio in series [4] came out at 88.

Consider `COc1cccc(COc2ccnc(Nc3ccc(C#N)cc3)n2)c1`, for which the figures for the pEC50 in series [1] and in series [3] were below 3.93 and 7.60, respectively. Further, the CC50 at 120 h in series [2] was determined as 118 µM. Also, in series [4], the selectivity ratio was 4720.

Take `N#Cc1ccc(Nc2nccc(OCc3cccc4ccccc34)n2)cc1`: the pEC50 in series [1] was below 5.11; in series [3] it was 7.82. Moreover, the CC50 at 120 h in series [2] was 7.7 µM. Further, in series [4], the selectivity ratio stood at 513.

Take `N#Cc1ccc(Nc2nccc(OCc3ccc(Br)cc3F)n2)cc1`: the negative logarithm of the EC50 (pEC50) was below 3.85 in series [1] and 6.66 in series [3]. For the same molecule, in series [2], the CC50 at 120 h came out at 141 µM. The selectivity ratio in series [4] was 641.

As for `N#Cc1ccc(Nc2nccc(OCc3cccnc3)n2)cc1`, the pEC50 in series [1] was below 5.19; in series [3], 6.11. In addition, in series [2], the CC50 at 120 h stood at 6.4 µM. For the same molecule, the selectivity ratio in series [4] came out at 8.

With `N#Cc1ccc(Nc2nccc(OCc3ccc(Br)cc3)n2)cc1`, the pEC50 is below 4.80 in series [1] and 5.33 in series [3]. In series [2], the CC50 at 120 h was determined as 16 µM. Also, the selectivity ratio in series [4] came out at 3.4.

As for `N#Cc1ccc(Nc2nccc(OCc3ccccc3Cl)n2)cc1`, the results for the negative logarithm of the EC50 (pEC50) in series [1] and in series [3] were below 3.84 and 7.47, respectively. For the same molecule, the CC50 at 120 h in series [2] came to 146 µM. The selectivity ratio in series [4] is 4420.

As for `Cc1ccc(COc2ccnc(Nc3ccc(C#N)cc3)n2)cc1`, the pEC50 is below 4.09 in series [1] and 6.80 in series [3]. Further, the CC50 at 120 h in series [2] was 81 µM. Further, the selectivity ratio in series [4] came out at 495.

As for `N#Cc1ccc(COc2ccnc(Nc3ccc(C#N)cc3)n2)cc1`, the results for the negative-log EC50 (pEC50) in series [1] and in series [3] were below 3.68 and 5.85, respectively. Moreover, the CC50 at 120 h in series [2] stood at 209 µM. In addition, the selectivity ratio in series [4] is 149.

For the molecule `COc1cc(COc2ccnc(Nc3ccc(C#N)cc3)n2)cc(OC)c1`, the pEC50 in series [1] was below 4.36; in series [3] it was 8.05. Moreover, the half-maximal cytotoxic concentration (CC50) at 120 h in series [2] amounted to 44.2 µM. Further, the selectivity ratio in series [4] came out at 4940.

For the molecule `N#Cc1ccc(Nc2nccc(NCc3ccccn3)n2)cc1`, the pEC50 in series [1] is below 5.07; in series [3], 8.12. Moreover, in series [2], the half-maximal cytotoxic concentration (CC50) at 120 h was 8.5 µM. Besides, the selectivity ratio in series [4] was determined as 1120.

On to `N#Cc1ccc(Nc2nccc(OCc3ccc(Cl)cc3)n2)cc1`, for which the results for the pEC50 in series [1] and in series [3] were below 3.81 and 6.08, respectively. Further, the CC50 at 120 h in series [2] is 156 µM. In series [4], the selectivity ratio came to 186.

Turning to `Cc1ccccc1COc1ccnc(Nc2ccc(C#N)cc2)n1`, the negative-log EC50 (pEC50) was below 4.92 in series [1] and 6.80 in series [3]. In addition, the 50% cytotoxic concentration (CC50) at 120 h in series [2] was 12 µM. The selectivity ratio in series [4] was determined as 75.

Consider `COc1ccc(COc2ccnc(Nc3ccc(C#N)cc3)n2)cc1`, for which the negative-log EC50 (pEC50) in series [1] was below 3.99; in series [3], 6.00. For the same molecule, the CC50 at 120 h in series [2] worked out at 102 µM. For the same molecule, the selectivity ratio in series [4] is 102.

For `CC(C)Nc1cccnc1N1CCN(C(=O)c2cc3cc(NS(C)(=O)=O)ccc3[nH]2)CC1` [DELAVIRDINE], the CC50 at 120 h in series [2] is 23 µM. Besides, the pEC50 in series [3] was 7.43.

As to `O=C1Nc2ccc(Cl)cc2[C@@](C#CC2CC2)(C(F)(F)F)O1` [EFAVIRENZ], the pEC50 in series [3] was 8.14.

Consider `Cc1cc(C#N)cc(C)c1Oc1nc(Nc2ccc(C#N)cc2)nc(N)c1Br` [ETRAVIRINE], for which the CC50 at 120 h in series [2] is 1.9 µM. Besides, the pEC50 in series [3] was 8.38.

As for `Cc1ccnc2c1NC(=O)c1cccnc1N2C1CC1` [NEVIRAPINE], the CC50 at 120 h in series [2] is above 15 µM. Moreover, in series [3], the negative logarithm of the EC50 (pEC50) was 6.68.

Take `Cc1cn([C@H]2C[C@H](N=[N+]=[N-])[C@@H](CO)O2)c(=O)[nH]c1=O` [ZIDOVUDINE]: the pEC50 in series [3] is 7.96.
